# In article PMC7034278 (Neural Regeneration Research, 2019):
# Key:
# [1] = test system: Sambucus nigra lectin; assay: Competition ELISA; conditions: by phage binding and competition ELISA
# [2] = test system: SK-N-SH human neuroblastoma cells; assay: Cell viability assay; format: cell-based; conditions: 250 μM H2O2, 2 h, in comparison with the vehicle control group
# In short: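 SK-N-SH neuroblastoma cells were seeded at 1 × 10^4 per well and exposed to 250 μM H2O2 for 2 h. They were then cultured a further 48 h; peptide arms received 20 μg/mL. CCK-8 reagent was added for 2 h at 37°C, and absorbance was read at 490 nm. Five repeats; mean ± SEM; one-way ANOVA with Bonferroni post-hoc test.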
# [3] = test system: mouse cerebellar granule neurons; assay: Neurite outgrowth assay, H2O2-stressed cerebellar granule neurons; format: cell-based; conditions: 250 μM H2O2, 2 h, in comparison with the vehicle control group
# In short: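 Primary cerebellar granule neurons from C57BL/6 mice were seeded at 2 × 10^4 cells on poly-D-lysine in Neurobasal A without B-27. They received 250 μM H2O2 for 2 h, then 24 h culture (peptide arms at 20 μg/mL). Cells were fixed in 4% formaldehyde and stained with crystal violet. Neurites at least one soma diameter long and free of cell contact were measured at 40×, about 50 cells per group. Three repeats.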
# [4] = test system: neural cell adhesion molecule L1; assay: L1 immunofluorescence staining, H2O2-stressed SK-N-SH cells; format: cell-based, human; conditions: 250 μM H2O2, 2 h, in comparison with the control group
# In short: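 SK-N-SH cells were seeded at 1 × 10^4 per well, given 250 μM H2O2 for 2 h, then cultured 48 h (peptide arms at 20 μg/mL). Cells were fixed in 4% formaldehyde for 10 min and blocked with 10% donkey serum for 40 min. Anti-L1 mouse monoclonal (1:200) was applied overnight at 4°C, then Alexa 488 secondary (1:500) for 1 h, with DAPI mounting. Confocal L1 intensity was measured.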
# [5] = test system: SK-N-SH human neuroblastoma cells; conditions: previous study; ref Zhang et al., 2017; cited from earlier work
Compound,affinity to Sambucus nigra lectin [1],survival of SK-N-SH cells after H2O2 alone [2],neurite length after H2O2 alone [3],L1 expression after H2O2 alone [4],cell viability of SK-N-SH cells in response to H2O2 [5]
H-PRHGKKPTNKRK-OH [mimetic peptide],high affinity,–,–,–,–
OO [H2O2],–,reduced survival,reduced the lengths of neurites,reduced L1 expression,decreased in a dose- and time-dependent manner
